ChEMBL document CHEMBL1123564, “C-terminal deletions in agonistic and antagonistic analogues of vasopressin that improve their specificities for antidiuretic (V2) and vasopressor (V1) receptors” (J Med Chem, 1987)

Assays:
[1] = species on record: Rattus norvegicus; assay: Compound was tested for antidiuretic activity in rats under ethanol anesthesia; type: functional, Urine
Procedure, shortened: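 Rats under ethanol anesthesia were given antidiuretic agonist assays against the USP posterior pituitary reference standard. Activity is expressed in units/mg.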

[2] = species on record: Rattus norvegicus; assay: Antivasopressor activity in phenoxybenzamine treated rats under urethane anesthesia was determined; Agonistic activity was observed; type: functional

N=C(N)NCCC[C@H](NC(=O)[C@@H]1CCCN1C(=O)[C@@H]1CSSC[C@H](N)C(=O)N[C@@H](Cc2ccc(O)cc2)C(=O)N[C@@H](Cc2ccccc2)C(=O)N[C@@H](CCC(N)=O)C(=O)N[C@@H](CC(N)=O)C(=O)N1)C(=O)NCC(N)=O [VASOPRESSIN]
Antidiuretic activity [1]: 330 U/mg
vasopressor activity [2]: 382 units/mg
